Assay results from different studies.
pIC50: −log10 of the molar value.
Observed: enzyme activity
Action: inhibitor
PIK3CD: Phosphatidylinositol 4,5-bisphosphate 3-kinase catalytic subunit delta isoform (PIK3CD, Homo sapiens, UniProt O00329)
KIT: Mast/stem cell growth factor receptor Kit (KIT, Homo sapiens, UniProt P10721)

COc1cc(N=C2C(=O)Nc3ccccc32)cc(OC)c1  pIC50 (PIK3CD; ADP detection): 7.32
O=C(NO)c1ccc(Cn2cnc3c(Nc4ccc(Cl)cc4)ncnc32)cc1  pIC50 (RAC-beta serine/threonine-protein kinase (AKT2, Homo sapiens, UniProt P31751); radiometric): < 4.70
CN(C)C(=O)c1cc2cnc(Nc3ccc(-c4cccc5c(=O)cc(N6CCOCC6)oc45)cn3)nc2n1C1CCCC1  pIC50 (PIK3CD; radiometric): 5.62
O=C1C(=Nc2ccccc2I)c2ccccc2N1Cc1ccc(Br)cc1  pIC50 (PIK3CD; ADP detection): 6.86
Cc1n[nH]c2ccc3nc(-c4ccc(C(=O)NCCN(C)C)cc4)c4c(c3c12)CCCC4  pIC50 (KIT): 6.68
C=CC(=O)Nc1cccc(Oc2nc(Nc3ccc(N4CCN(C)CC4)cc3)nc3ccoc23)c1  pIC50 (Tyrosine-protein kinase BTK (BTK, Homo sapiens, UniProt Q06187)): > 9.60
CN(C)C(=O)c1cc2cnc(Nc3cc(C(=O)O)cc(-c4ccc5c(=O)cc(N6CCOCC6)oc5c4)c3)nc2n1C1CCCC1  pIC50 (PIK3CD; radiometric): 6.14
CN(C)CCNC(=O)c1ccc(-c2nc3ccc4[nH]ncc4c3c3c2CCCC3)cc1  pIC50 (KIT): < 6.00
CN(C)C(=O)c1cc2cnc(Nc3ccc(-c4cccc5c(=O)cc(N6CCOCC6)oc45)c(F)c3)nc2n1C1CCCC1  pIC50 (PIK3CD; radiometric): 7.39
CNC(=O)[C@H](Cc1c[nH]c2ccccc12)NC(=O)[C@@H](CC(=O)NO)CC(C)C  pIC50 (Matrix metalloproteinase-14 (MMP14, Homo sapiens, UniProt P50281)): 8.86
CC(C)c1cccc(C(C)C)c1N=C1C(=O)N(Cc2cccc(Cl)c2)c2ccccc21  pIC50 (PIK3CD; ADP detection): 6.62
Oc1ccc(-c2nc(-c3ccncc3)c(-c3ccc(F)cc3)[nH]2)cc1  pIC50 (Tau-tubulin kinase 1 (TTBK1, Homo sapiens, UniProt Q5TCY1)): 4.59
CN(C)C(=O)c1cc2cnc(Nc3ccc(-c4cccc5c(=O)cc(N6CCNCC6)oc45)cc3)nc2n1C1CCCC1  pIC50 (PIK3CD; radiometric): 5.64
O=C1C(=Nc2ccc(Cl)cc2)c2ccccc2N1Cc1ccc([N+](=O)[O-])cc1  pIC50 (PIK3CD; ADP detection): 7.52
COc1ccc(-c2cc(=O)c3cccc(Nc4ncc5cc(C(=O)N(C)C)n(C6CCCC6)c5n4)c3o2)cc1  pIC50 (PIK3CD; radiometric): < 5.00
C=CCN1C(=O)C(=Nc2cccc(C)c2)c2ccccc21  pIC50 (PIK3CD; ADP detection): 7.09
CN(C)CCNC(=O)c1ccc(-c2nc3ccc4[nH]ncc4c3c3c2CCCCC3)cc1  pIC50 (KIT): 6.00
CCc1ccc(N=C2C(=O)Nc3ccccc32)cc1  pIC50 (PIK3CD; ADP detection): 6.34
CN(C)C(=O)c1cc2cnc(Nc3ccc(-c4ccc5c(=O)cc(N6CCNCC6)oc5c4)cc3)nc2n1C1CCCC1  pIC50 (PIK3CD; radiometric): 5.02
CCc1nc(C(N)=O)c(Nc2ccc(N3CCC(N4CCN(C)CC4)CC3)c(OC)c2)nc1NC1CCOCC1  pIC50 (KIT): 6.82
